Molecular target: T1, Membrane-bound transcription factor site-1 protease (Homo sapiens, UniProt Q14703)
T1 sequence (Q14703 whole entry): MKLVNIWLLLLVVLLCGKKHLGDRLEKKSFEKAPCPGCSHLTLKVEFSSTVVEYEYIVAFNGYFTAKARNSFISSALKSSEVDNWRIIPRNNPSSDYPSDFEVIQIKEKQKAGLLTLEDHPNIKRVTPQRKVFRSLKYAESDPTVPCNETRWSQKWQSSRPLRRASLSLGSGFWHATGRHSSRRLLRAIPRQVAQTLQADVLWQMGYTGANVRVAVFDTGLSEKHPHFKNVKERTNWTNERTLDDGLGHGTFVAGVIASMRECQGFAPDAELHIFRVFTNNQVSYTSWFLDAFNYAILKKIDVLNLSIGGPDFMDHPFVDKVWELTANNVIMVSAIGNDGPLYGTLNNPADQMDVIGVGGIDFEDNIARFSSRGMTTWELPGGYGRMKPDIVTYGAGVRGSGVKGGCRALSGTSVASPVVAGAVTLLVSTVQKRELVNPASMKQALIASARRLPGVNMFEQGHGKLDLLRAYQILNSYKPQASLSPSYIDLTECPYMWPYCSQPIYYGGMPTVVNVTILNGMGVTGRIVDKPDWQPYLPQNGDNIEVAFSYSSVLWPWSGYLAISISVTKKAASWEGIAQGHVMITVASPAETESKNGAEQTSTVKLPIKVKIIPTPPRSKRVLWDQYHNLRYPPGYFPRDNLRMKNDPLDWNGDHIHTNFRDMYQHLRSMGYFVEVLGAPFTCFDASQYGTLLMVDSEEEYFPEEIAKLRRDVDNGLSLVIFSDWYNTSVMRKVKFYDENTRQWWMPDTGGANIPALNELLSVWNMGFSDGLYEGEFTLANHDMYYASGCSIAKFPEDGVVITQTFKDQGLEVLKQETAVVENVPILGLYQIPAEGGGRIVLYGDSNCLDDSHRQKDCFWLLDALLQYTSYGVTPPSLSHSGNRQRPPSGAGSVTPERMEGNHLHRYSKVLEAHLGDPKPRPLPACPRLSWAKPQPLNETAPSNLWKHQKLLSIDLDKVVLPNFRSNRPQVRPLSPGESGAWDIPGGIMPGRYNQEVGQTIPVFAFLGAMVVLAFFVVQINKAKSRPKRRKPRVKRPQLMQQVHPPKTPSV
Experiment: Inhibition of human recombinant soluble Kexin isozyme 1
Outline: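 Recombinant soluble human SKI-1 (activity normalized to 10 pmol Abz-peptide released per µL per h, 37 °C). Only the E-form was tested, at varying concentrations, with quenched fluorogenic Abz-Q-GPC251–263-Tyx substrate in Tris/Mes/2 mM CaCl2 buffer at 37 °C. RFU (ex 320/em 420 nm) were read from 0–6 h and converted to cleavage rates. Ki came from Dixon plots at 0.1, 0.05 and 0.025 mM substrate.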

Ki [µM] | Compound
125 | CC(C)[C@H](NC(=O)COc1ccccc1/N=N/c1ccccc1OCC(=O)N[C@H](C(=O)OCc1ccccc1)C(C)C)C(=O)OCc1ccccc1
11.8 | O=C(COc1ccccc1/N=N/c1ccccc1OCC(=O)N[C@@H](Cc1ccccc1)C(=O)OCc1ccccc1)N[C@@H](Cc1ccccc1)C(=O)OCc1ccccc1
75 | CC(C)[C@H](NC(=O)COc1ccccc1/N=N/c1ccccc1OCC(=O)N[C@H](C(=O)O)C(C)C)C(=O)O
225 | O=C(COc1ccccc1/N=N/c1ccccc1OCC(=O)N[C@@H](Cc1ccccc1)C(=O)O)N[C@@H](Cc1ccccc1)C(=O)O
265 | O=C(O)CNC(=O)COc1ccccc1/N=N/c1ccccc1OCC(=O)NCC(=O)O
140 | O=C(COc1ccccc1/N=N/c1ccccc1OCC(=O)N[C@@H](Cc1ccccc1)C(=O)N[C@@H](Cc1ccccc1)C(=O)O)N[C@@H](Cc1ccccc1)C(=O)N[C@@H](Cc1ccccc1)C(=O)O
